Laboratory results: ChEMBL document CHEMBL1123221, “Dihydropyridazinone cardiotonics: the discovery and inotropic activity of 1,3-dihydro-3,3-dimethyl-5-(1,4,5,6-tetrahydro-6-oxo-3-pyridazinyl)-2H -indol-2-one” (J Med Chem, 1986)

The compounds below were run on Canis familiaris (assay: Evaluated for percent decrease in maximum arterial blood pressure in anesthetized dogs). Settings: not given.
Type: functional, Canis lupus familiaris
How it was run: (§1)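 Right ventricular contractility measured by strain-gauge arch at 50 g tension; femoral arterial pressure and heart rate also recorded. Increasing log doses given iv at 5-min intervals, with peak responses recorded. ED50 by linear regression (mean ± SEM). Heart rate and MAP are % changes at the inotropic ED50.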
In the case of CCC1C(=O)Nc2ccc(C3=NNC(=O)CC3)cc21 (centres undefined), the Decrease is reported as 12%. For O=C1CCC(c2ccc3c(c2)CCCN3)=NN1, the Decrease was 12%. For CN1N=C(c2ccc3c(c2)CC(=O)N3)CCC1=O, the Decrease was 7%. Work on CC1(C)Cc2cc(C3=NNC(=O)CC3)ccc2NC1=O yielded a Decrease of 3%. Work on CC1(C)CC(=O)Nc2ccc(C3=NNC(=O)CC3)cc21 yielded a Decrease of 15%. CC1CC(c2ccc3c(c2)C(C)(C)C(=O)N3)=NNC1=O (centres undefined) gave a Decrease of 20%. CCC1(CC)C(=O)Nc2ccc(C3=NNC(=O)CC3)cc21 gave a Decrease of 7.5%. CCC1(C)C(=O)Nc2ccc(C3=NNC(=O)CC3)cc21 (centres undefined) gave a Decrease of 3.1%. In the case of Cc1cc2c(cc1C1=NNC(=O)CC1)C(C)(C)C(=O)N2, the Decrease is reported as 0.5%. CN1C(=O)CCc2cc(C3=NNC(=O)CC3)ccc21 was tested, and the Decrease was 21%. In the case of CC1CC(=O)NN=C1c1ccc2c(c1)C(C)(C)C(=O)N2C (centres undefined), the Decrease is reported as 26%. Cc1cc(C2=NNC(=O)CC2)cc2c1NC(=O)C2(C)C gave a Decrease of 17%.

These compounds were tested on Canis familiaris (assay: Evaluated for percent increase in heart rate in anesthetized dogs). Settings: not given.
Type: functional, Canis lupus familiaris
How it was run: as §1
CCC1C(=O)Nc2ccc(C3=NNC(=O)CC3)cc21 (centres undefined) gave an Increase of 18%. In the case of O=C1CCC(c2ccc3c(c2)CCCN3)=NN1, the Increase is reported as 37%. CN1N=C(c2ccc3c(c2)CC(=O)N3)CCC1=O showed an Increase of 11%. CC1(C)Cc2cc(C3=NNC(=O)CC3)ccc2NC1=O gave an Increase of 8.5%. CC1(C)CC(=O)Nc2ccc(C3=NNC(=O)CC3)cc21 gave an Increase of 5.9%. For CC1CC(c2ccc3c(c2)C(C)(C)C(=O)N3)=NNC1=O (centres undefined), the Increase was 13%. With CCC1(CC)C(=O)Nc2ccc(C3=NNC(=O)CC3)cc21 the Increase was 8.9%. CCC1(C)C(=O)Nc2ccc(C3=NNC(=O)CC3)cc21 (centres undefined) gave an Increase of 2%. Cc1cc2c(cc1C1=NNC(=O)CC1)C(C)(C)C(=O)N2 was tested, and the Increase was 7.9%. Work on CN1C(=O)CCc2cc(C3=NNC(=O)CC3)ccc21 yielded an Increase of 26%. CC1CC(=O)NN=C1c1ccc2c(c1)C(C)(C)C(=O)N2C (centres undefined) gave an Increase of 21.4%. Work on Cc1cc(C2=NNC(=O)CC2)cc2c1NC(=O)C2(C)C yielded an Increase of 8.5%.

What follows are compounds tested on Canis familiaris (assay: Compound was tested for cardiovascular profile in conscious dogs at dose of 100 ug/kg po). Settings: not given.
CN1C(=O)CCc2cc(C3=NNC(=O)CC3)ccc21 was tested, and the Control was 134%.

Each compound was assayed on Canis familiaris (assay: Compound was tested for cardiovascular profile in conscious dogs at dose of 500 ug/kg po). Settings: not given.
Type: functional, Canis lupus familiaris, Heart
How it was run: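 Conscious, chronically instrumented dogs fasted 18 h; drug or lactose placebo given orally in 000 gelatin capsules. Contractility index was LV dP/dt60 (first derivative of left ventricular pressure at 60 mmHg); heart rate and LV systolic pressure also monitored.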
Work on CC1(C)Cc2cc(C3=NNC(=O)CC3)ccc2NC1=O yielded a Percent of control of 116%. Work on CC1(C)CC(=O)Nc2ccc(C3=NNC(=O)CC3)cc21 yielded a Percent of control of 133%.

The compounds below were run on Canis familiaris (assay: Compound was evaluated for percent decrease in maximum arterial blood pressure in anesthetized dogs). Settings: not given.
Type: functional, Canis lupus familiaris, Artery
Parameters: scale not given: the % may be the effect or the level left
How it was run: as §1, with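 “Mongrel dogs of either sex (7–14 kg), pentobarbital-anesthetized (35 mg/kg iv), ventilated, kept at 37–38 °C. Right” for “Right”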
CC1CC(=O)NN=C1c1ccc2c(c1)C(C)(C)C(=O)N2 (centres undefined) showed a Control of 26%.

These compounds were tested on Canis familiaris (assay: Tested for cardiovascular contractility in anesthetized dogs). Settings: Canis lupus familiaris.
Type: functional
How it was run: as §1
In the case of CC1CC(=O)NN=C1c1ccc2c(c1)C(C)(C)C(=O)N2 (centres undefined), the ED50 is reported as 0.0032 mg/kg. CCC1C(=O)Nc2ccc(C3=NNC(=O)CC3)cc21 (centres undefined) showed an ED50 of 0.071 mg/kg. For O=C1CCC(c2ccc3c(c2)CCCN3)=NN1, the ED50 was 0.257 mg/kg. For CN1N=C(c2ccc3c(c2)CC(=O)N3)CCC1=O, the ED50 was 0.271 mg/kg. Compound CC1(C)Cc2cc(C3=NNC(=O)CC3)ccc2NC1=O has an ED50 of 0.021 mg/kg. With CC1(C)CC(=O)Nc2ccc(C3=NNC(=O)CC3)cc21 the ED50 was 0.086 mg/kg. In the case of CC1CC(c2ccc3c(c2)C(C)(C)C(=O)N3)=NNC1=O (centres undefined), the ED50 is reported as 0.015 mg/kg. Compound CCC1(CC)C(=O)Nc2ccc(C3=NNC(=O)CC3)cc21 has an ED50 of 0.741 mg/kg. CCC1(C)C(=O)Nc2ccc(C3=NNC(=O)CC3)cc21 (centres undefined) was tested, and the ED50 was 0.022 mg/kg. Compound Cc1cc2c(cc1C1=NNC(=O)CC1)C(C)(C)C(=O)N2 has an ED50 of 0.04 mg/kg. With CN1C(=O)CCc2cc(C3=NNC(=O)CC3)ccc21 the ED50 was 0.0124 mg/kg. Compound CC1CC(=O)NN=C1c1ccc2c(c1)C(C)(C)C(=O)N2C (centres undefined) has an ED50 of 0.0044 mg/kg. Cc1cc(C2=NNC(=O)CC2)cc2c1NC(=O)C2(C)C showed an ED50 of 0.0095 mg/kg.

These compounds were tested on Canis familiaris (assay: Compound was evaluated for percent increase in heart rate in anesthetized dogs). Settings: not given.
Type: functional, Canis lupus familiaris
How it was run: as §1, with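 “Mongrel dogs of either sex (7–14 kg), pentobarbital-anesthetized (35 mg/kg iv), ventilated, kept at 37–38 °C. Right” for “Right”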
CC1CC(=O)NN=C1c1ccc2c(c1)C(C)(C)C(=O)N2 (centres undefined) gave a Control of 16%.

The compounds below were run on Canis familiaris (assay: Compound was tested for cardiovascular profile in conscious dogs at dose of 50 ug/kg po). Settings: not given.
Work on CC1CC(=O)NN=C1c1ccc2c(c1)C(C)(C)C(=O)N2 (centres undefined) yielded a Control of 150%.

The compounds below were run on Canis familiaris (assay: Compound was tested for cardiovascular profile in conscious dogs at dose of 400 ug/kg po). Settings: not given.
Work on CCC1(C)C(=O)Nc2ccc(C3=NNC(=O)CC3)cc21 (centres undefined) yielded a Control of 149%.
